Measurements pooled from the literature.
Each line is one published result; the experiments were not run side by side.
UGT1A6: UDP-glucuronosyltransferase 1A6 (UGT1A6, Homo sapiens, UniProt P19224)

SMILES	target or system	assay	test system	setting	endpoint	result
Fc1ccc(-c2csc(NN=Cc3ccccc3C(F)(F)F)n2)cc1		haemolysis	human	100 µM, 30 min, pH 7.4	haemolysis	45.7%
OC(Cn1cncn1)(Cn1cncn1)c1ccc(F)cc1F		haemolysis	human	8 µg/mL, 1 h	haemolysis	4.52%
CCOP(=O)(OCC)[C@@H]1C[C@@H](n2cc(Cn3cc(C)c(=O)[nH]c3=O)nn2)ON1C (racemic)	HEL	cell growth or viability		72 h	CC50	> 100 µM
C[C@H](O)c1cc(C(=O)N[C@@H](C)Cn2ccc(-c3ccc(C#N)c(Cl)c3)n2)n[nH]1	UGT1A6	enzyme activity, inhibitor	human, liver microsomes		IC50	> 100 µM
COc1cccc(-n2cc(CN3CCN(C(=O)c4c(C)nc5ccc(Cl)cn45)CC3)nn2)c1	HeLa	cell growth or viability, resazurin			CC50	> 100 µM
COc1c(F)cccc1C=NNc1nc(-c2ccc(F)cc2)cs1		haemolysis	human	100 µM, 30 min, pH 7.4	haemolysis	36.6%
CCCc1cn(CCN2CCN(C(=O)c3c(C)nc4ccc(Cl)cn34)CC2)nn1	HeLa	cell growth or viability, resazurin			CC50	> 100 µM
CC(=O)c1cc(C(=O)N[C@@H](C)Cn2ccc(-c3ccc(C#N)c(Cl)c3)n2)[nH]n1	UGT1A6	enzyme activity, inhibitor	human, liver microsomes		IC50	> 50 µM
CCOc1ccccc1C=NNc1nc(-c2ccc(F)cc2)cs1		haemolysis	human	50 µM, 30 min, pH 7.4	haemolysis	16.8%
CCOP(=O)(OCC)[C@@H]1C[C@H](n2cc(Cn3cnc4c(N)ncnc43)nn2)ON1C (relative stereo)	HEL	cell growth or viability		72 h	CC50	> 100 µM
Cc1nc2ccc(Cl)cn2c1C(=O)N1CCN(Cc2cn(-c3cccc(C(F)(F)F)c3)nn2)CC1	HeLa	cell growth or viability, resazurin			CC50	> 100 µM
Fc1ccc(-c2csc(NN=Cc3ccc(C(F)(F)F)cc3)n2)cc1		haemolysis	human	100 µM, 30 min, pH 7.4	haemolysis	41%
CN(CCC(=O)O)C(=O)c1ccc2c(c1)CC[C@@H]1[C@@H]2CC[C@]2(C)C(c3cncc(F)c3)=CC[C@@H]12	UGT1A6	enzyme activity, inhibitor			IC50	> 30 µM
COc1ccc(S(=O)(=O)Nc2c(C(=O)Nc3c(C(=O)O)cc(OC)c(OC)c3OC)cc(OC)c(OC)c2OC)cc1	HeLa	cell growth or viability, XTT		72 h	IC50	95 µM
CCc1cc(/C(C)=N/OCc2ccc(C3CCCCC3)c(C(F)(F)F)c2)ccc1CN1CC(C(=O)O)C1	Cytochrome P450 2B6 (CYP2B6, Homo sapiens, UniProt P20813)	enzyme activity, inhibitor	human, liver microsomes	100 µM, 20 min	inhibition	21%
Cc1nc2ccc(Cl)cn2c1C(=O)N1CCN(CCn2cc(-c3ccc(C(C)(C)C)cc3)nn2)CC1	HeLa	cell growth or viability, resazurin			CC50	> 100 µM
Oc1ccc(Cl)cc1C=NNc1nc(-c2ccc(F)cc2)cs1		haemolysis	human	50 µM, 30 min, pH 7.4	haemolysis	21.2%
CCOP(=O)(OCC)[C@@H]1C[C@H](n2cc(Cn3ccc(NC(C)=O)nc3=O)nn2)ON1C (racemic)	HEL	cell growth or viability		72 h	CC50	> 100 µM
CCc1ccc(-n2cc(CN3CCN(C(=O)c4c(C)nc5ccc(Cl)cn45)CC3)nn2)cc1	HeLa	cell growth or viability, resazurin			CC50	58.1 µM
C[C@@H]1[C@H](O)[C@@H](C)/C=C/C=C/C=C/C=C/C=C/C=C/C=C/[C@H](O[C@@H]2O[C@H](C)[C@@H](O)[C@H](N)[C@@H]2O)C[C@@H]2O[C@](O)(C[C@@H](O)C[C@@H](O)[C@H](O)CC[C@@H](O)C[C@@H](O)CC(=O)O[C@H]1C)C[C@H](O)[C@H]2C(=O)O		haemolysis	human	0.5 µg/mL, 1 h	haemolysis	3.73%
COc1cccc(-n2cc(CN3CCN(C(=O)c4c(C)nc5cc(C)ccn45)CC3)nn2)c1	HeLa	cell growth or viability, resazurin			CC50	> 100 µM
CC(=NNc1nc(-c2ccc(F)cc2)cs1)c1cccc(Br)c1		haemolysis	human	10 µM, 30 min, pH 7.4	haemolysis	0%
CCOP(=O)(OCC)[C@@H]1C[C@@H](n2cc(-c3ccccc3)nn2)ON1C (racemic)	HeLa	cell growth or viability		72 h	CC50	> 250 µM
Cc1cc(C)cc(-n2cc(CN3CCN(C(=O)c4c(C)nc5ccc(Cl)cn45)CC3)nn2)c1	HeLa	cell growth or viability, resazurin			CC50	> 100 µM
CCCCCCCCCCCCCCCCOP(=O)([O-])OCC[N+](C)(C)C	HeLa	cell growth or viability, XTT		72 h	IC50	6.5 µM
Fc1ccc(-c2csc(NN=Cc3cccs3)n2)cc1		haemolysis	human	50 µM, 30 min, pH 7.4	haemolysis	32.4%
CCCc1cn(CCN2CCN(C(=O)c3c(C)nc4cc(C)ccn34)CC2)nn1	HeLa	cell growth or viability, resazurin			CC50	> 100 µM
CCOP(=O)(OCC)[C@@H]1C[C@H](n2cc(Cn3ccc(=O)[nH]c3=O)nn2)ON1C (racemic)	HeLa	cell growth or viability		72 h	CC50	> 250 µM
Fc1ccc(-c2csc(NN=Cc3ccc[nH]3)n2)cc1		haemolysis	human	50 µM, 30 min, pH 7.4	haemolysis	26.3%
